pIC50, pKd, pKi: −log10 of the molar value. One block for each molecule: values may come before it. Active and inactive are the calls of the source. The calls are words filed in the database; no cut-off is given here. Numbered stars: 1 amine (or outer) side, 2 acyl side, 3 side chain; on linkers, the order of the positions; unused ones are H or OH. Square brackets hold non-standard residues; d marks the D form. Peptide text beside a SMILES is read from it. X1 = Nc1ncnc2c1ncn2[C@@H]1O[C@H](CSCCCN(CC(=O)[*:2])[*:1])[C@@H](O)[C@H]1O; Nlys = NCCCCNCC(=O)O
Columns and labels:
[1] = target: T1, N-terminal Xaa-Pro-Lys N-methyltransferase 1 (Homo sapiens, UniProt Q9BV86); assay: Inhibition of NTMT1 (unknown origin) pre-incubated for 10 mins before GPKRIA peptide substrate addition by SAHH coupled fluorescence assay; conditions: for pIC50: read-out: IC50
T1 sequence (Q9BV86 whole entry): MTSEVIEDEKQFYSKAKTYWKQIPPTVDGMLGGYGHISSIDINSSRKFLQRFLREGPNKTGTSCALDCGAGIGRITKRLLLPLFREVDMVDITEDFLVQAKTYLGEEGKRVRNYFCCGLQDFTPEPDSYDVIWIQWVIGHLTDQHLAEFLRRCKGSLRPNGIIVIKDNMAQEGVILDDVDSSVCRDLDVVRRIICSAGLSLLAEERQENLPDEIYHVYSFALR
Procedure, shortened: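 Inhibitor at 0.15 nM–10 μM, preincubated 10 min. Reaction started with 0.5 μM GPKRIA (Km). Fluorescence read at ex 400/em 465 nm; IC50 derived.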

[2] = target: T2, N-terminal Xaa-Pro-Lys N-methyltransferase 1 (Homo sapiens) (UniProt Q9BV86); assay: Substrate activity at NTMT1 (unknown origin) assessed as compound methylation at 10 uM incubated overnight by MALDI-MS methylation assay
T2 sequence (whole entry): T1 sequence (Q9BV86 whole entry)
Procedure, shortened: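 Compound (10 µM) incubated overnight at 37 °C with 0.1 µM NTMT1 and 3 µM SAM in 20 mM Tris pH 7.5, 50 mM KCl. Quenched 1:1 with 20 mM NH4H2PO4, 0.4% TFA in 1:1 acetonitrile/water. Methylated compound detected by MALDI-MS with 2,5-dihydroxybenzoic acid matrix.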

[3] = target: T1, N-terminal Xaa-Pro-Lys N-methyltransferase 1; assay: Time dependent inhibition of NTMT1 (unknown origin) pre-incubated for 30 mins before GPKRIA peptide substrate addition by SAHH coupled fluorescence assay based Morrison's quadratic equation analysis
[4] = target: T1, N-terminal Xaa-Pro-Lys N-methyltransferase 1; assay: Time dependent inhibition of NTMT1 (unknown origin) pre-incubated for 10 mins before GPKRIA peptide substrate addition by SAHH coupled fluorescence assay based Morrison's quadratic equation analysis
[5] = target: T1, N-terminal Xaa-Pro-Lys N-methyltransferase 1; assay: Time dependent inhibition of NTMT1 (unknown origin) pre-incubated for 60 mins before GPKRIA peptide substrate addition by SAHH coupled fluorescence assay based Morrison's quadratic equation analysis
[6] = target: Protein arginine N-methyltransferase 3 (Homo sapiens) (UniProt O60678); assay: Inhibition of PRMT3 (unknown origin) at 30 uM pre-incubated for 10 mins before H4-21 peptide addition in presence of SAM relative to control
Chain of Protein arginine N-methyltransferase 3 (Homo sapiens) (O60678 2-531 limits assumed): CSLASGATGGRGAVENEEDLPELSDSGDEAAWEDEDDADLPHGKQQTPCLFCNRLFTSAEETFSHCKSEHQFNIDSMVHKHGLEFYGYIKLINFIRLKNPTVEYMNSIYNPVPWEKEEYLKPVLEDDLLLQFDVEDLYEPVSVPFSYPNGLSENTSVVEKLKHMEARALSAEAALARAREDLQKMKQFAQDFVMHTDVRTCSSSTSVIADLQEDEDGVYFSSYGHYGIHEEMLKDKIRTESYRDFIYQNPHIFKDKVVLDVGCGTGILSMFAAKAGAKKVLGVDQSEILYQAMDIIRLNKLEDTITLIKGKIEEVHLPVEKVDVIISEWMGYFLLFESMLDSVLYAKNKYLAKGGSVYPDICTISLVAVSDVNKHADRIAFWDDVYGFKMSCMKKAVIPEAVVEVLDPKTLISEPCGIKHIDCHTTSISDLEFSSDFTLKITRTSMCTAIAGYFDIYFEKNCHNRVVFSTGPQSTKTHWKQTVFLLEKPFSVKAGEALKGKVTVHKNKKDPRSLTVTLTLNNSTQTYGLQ

[7] = target: Protein arginine N-methyltransferase 1 (Homo sapiens) (UniProt Q99873); assay: Inhibition of PRMT1 (unknown origin) at 30 uM relative to control
Chain of Protein arginine N-methyltransferase 1 (Homo sapiens) (Q99873 whole entry, looked up): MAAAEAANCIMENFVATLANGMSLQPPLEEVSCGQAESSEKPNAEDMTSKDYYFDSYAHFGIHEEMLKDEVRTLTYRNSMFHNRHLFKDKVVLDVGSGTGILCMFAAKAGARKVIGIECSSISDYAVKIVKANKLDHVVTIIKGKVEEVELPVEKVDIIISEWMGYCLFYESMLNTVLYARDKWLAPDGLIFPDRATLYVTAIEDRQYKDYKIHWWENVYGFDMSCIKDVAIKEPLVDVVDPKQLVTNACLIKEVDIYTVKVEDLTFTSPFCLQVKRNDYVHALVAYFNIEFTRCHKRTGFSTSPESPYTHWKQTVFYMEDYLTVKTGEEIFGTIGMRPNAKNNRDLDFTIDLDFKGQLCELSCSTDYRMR

[8] = target: T1, N-terminal Xaa-Pro-Lys N-methyltransferase 1; assay: Time dependent inhibition of NTMT1 (unknown origin) pre-incubated for 120 mins before GPKRIA peptide substrate addition by SAHH coupled fluorescence assay based Morrison's quadratic equation analysis
[9] = target: N-terminal Xaa-Pro-Lys N-methyltransferase 2 (Homo sapiens, UniProt Q5VVY1); assay: Binding affinity to […] (unknown origin) by ITC assay
Chain of N-terminal Xaa-Pro-Lys N-methyltransferase 2 (Q5VVY1 whole entry): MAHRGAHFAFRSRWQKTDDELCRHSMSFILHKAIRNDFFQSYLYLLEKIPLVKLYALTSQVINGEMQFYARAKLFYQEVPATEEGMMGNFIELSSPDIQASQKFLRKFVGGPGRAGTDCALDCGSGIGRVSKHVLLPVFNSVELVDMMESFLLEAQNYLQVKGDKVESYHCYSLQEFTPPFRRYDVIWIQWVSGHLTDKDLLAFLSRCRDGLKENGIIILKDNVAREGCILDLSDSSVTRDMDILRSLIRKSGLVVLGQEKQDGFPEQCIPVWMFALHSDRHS
Procedure, shortened: (§1)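 Purified NTMT1 or NTMT2 at 30–50 μM in the cell; compound at 0.5–1 mM in the same buffer, titrated in as 26 injections of 10 μl spaced 180 s. Data fitted to a one-site or two-site binding model.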

[10] = target: T1, N-terminal Xaa-Pro-Lys N-methyltransferase 1; assay: Binding affinity to NTMT1 (unknown origin) assessed as binding constant Kd2 by ITC assay; procedure, shortened: as §1
[11] = target: T1, N-terminal Xaa-Pro-Lys N-methyltransferase 1; assay: Time dependent inhibition of NTMT1 (unknown origin) pre-incubated for 90 mins before GPKRIA peptide substrate addition by SAHH coupled fluorescence assay based Morrison's quadratic equation analysis
[12] = target: T1, N-terminal Xaa-Pro-Lys N-methyltransferase 1; assay: Binding affinity to NTMT1 (unknown origin) assessed as binding constant Kd1 by ITC assay; procedure, shortened: as §1
[13] = target: Adenosylhomocysteinase (Homo sapiens) (UniProt P23526); assay: Inhibition of SAHH (unknown origin) at 30 uM relative to control
Chain of Adenosylhomocysteinase (Homo sapiens) (P23526 2-432 limits assumed): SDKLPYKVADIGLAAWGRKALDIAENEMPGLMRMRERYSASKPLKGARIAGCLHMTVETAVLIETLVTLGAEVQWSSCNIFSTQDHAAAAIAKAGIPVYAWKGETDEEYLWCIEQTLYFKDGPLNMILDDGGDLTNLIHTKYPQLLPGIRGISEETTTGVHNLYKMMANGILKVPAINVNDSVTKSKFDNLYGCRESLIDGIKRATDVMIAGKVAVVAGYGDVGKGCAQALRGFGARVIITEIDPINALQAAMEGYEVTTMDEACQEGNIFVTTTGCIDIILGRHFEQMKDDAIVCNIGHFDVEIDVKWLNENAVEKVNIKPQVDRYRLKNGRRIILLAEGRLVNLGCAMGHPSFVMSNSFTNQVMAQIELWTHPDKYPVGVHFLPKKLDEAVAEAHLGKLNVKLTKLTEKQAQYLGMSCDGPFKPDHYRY

Trypanosoma brucei = assay: Inhibition of Trypanosoma brucei PRMT7 at 30 uM relative to control
[14] = target: T3, Histone-lysine N-methyltransferase EHMT2 (Homo sapiens) (UniProt Q96KQ7); assay: Inhibition of G9a (unknown origin) at 100 uM
T3 sequence (whole entry): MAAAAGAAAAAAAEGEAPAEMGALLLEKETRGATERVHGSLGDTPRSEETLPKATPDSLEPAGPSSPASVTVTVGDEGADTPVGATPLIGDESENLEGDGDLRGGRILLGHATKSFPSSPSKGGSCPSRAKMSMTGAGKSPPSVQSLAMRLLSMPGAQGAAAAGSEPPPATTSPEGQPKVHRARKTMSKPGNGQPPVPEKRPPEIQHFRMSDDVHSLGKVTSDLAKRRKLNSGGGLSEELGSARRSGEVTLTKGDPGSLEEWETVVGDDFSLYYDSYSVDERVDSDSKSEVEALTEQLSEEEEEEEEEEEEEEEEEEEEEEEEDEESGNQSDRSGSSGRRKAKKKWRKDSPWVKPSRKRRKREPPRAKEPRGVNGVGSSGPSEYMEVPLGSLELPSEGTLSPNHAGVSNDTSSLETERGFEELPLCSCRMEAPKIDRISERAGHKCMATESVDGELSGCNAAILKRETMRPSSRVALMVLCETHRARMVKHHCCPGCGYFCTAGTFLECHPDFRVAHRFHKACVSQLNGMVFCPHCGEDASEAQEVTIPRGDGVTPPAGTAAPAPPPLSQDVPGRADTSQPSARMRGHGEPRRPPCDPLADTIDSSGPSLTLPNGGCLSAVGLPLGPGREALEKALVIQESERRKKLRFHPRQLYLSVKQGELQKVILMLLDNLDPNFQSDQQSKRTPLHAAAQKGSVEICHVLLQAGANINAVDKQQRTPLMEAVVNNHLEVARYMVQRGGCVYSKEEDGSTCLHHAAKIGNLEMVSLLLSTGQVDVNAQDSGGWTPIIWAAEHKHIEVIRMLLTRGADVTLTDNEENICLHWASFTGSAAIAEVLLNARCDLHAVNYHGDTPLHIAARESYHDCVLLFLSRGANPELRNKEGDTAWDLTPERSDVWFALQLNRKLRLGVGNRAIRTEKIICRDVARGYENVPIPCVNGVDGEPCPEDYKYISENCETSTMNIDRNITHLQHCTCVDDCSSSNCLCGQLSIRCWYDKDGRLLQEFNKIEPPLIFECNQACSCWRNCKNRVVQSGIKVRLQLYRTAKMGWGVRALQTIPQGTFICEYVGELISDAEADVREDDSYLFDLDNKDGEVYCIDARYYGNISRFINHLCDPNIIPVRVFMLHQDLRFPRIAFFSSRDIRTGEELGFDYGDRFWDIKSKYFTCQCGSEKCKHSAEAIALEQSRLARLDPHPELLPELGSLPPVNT

[15] = target: T4, Histone-lysine N-methyltransferase SETD7 (Homo sapiens) (UniProt Q8WTS6); assay: Inhibition of SETD7 (unknown origin) at 100 uM
T4 sequence (whole entry): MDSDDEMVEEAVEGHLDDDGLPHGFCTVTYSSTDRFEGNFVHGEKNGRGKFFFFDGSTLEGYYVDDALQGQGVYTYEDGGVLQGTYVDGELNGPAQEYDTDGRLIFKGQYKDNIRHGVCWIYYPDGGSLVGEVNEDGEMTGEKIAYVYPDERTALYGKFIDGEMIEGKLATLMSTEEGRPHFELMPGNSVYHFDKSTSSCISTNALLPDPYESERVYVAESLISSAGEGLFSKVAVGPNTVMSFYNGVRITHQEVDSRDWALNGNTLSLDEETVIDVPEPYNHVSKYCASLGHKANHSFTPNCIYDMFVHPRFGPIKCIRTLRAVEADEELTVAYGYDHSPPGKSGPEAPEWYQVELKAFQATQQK

[16] = target: T5, Nicotinamide N-methyltransferase (Homo sapiens) (UniProt P40261); assay: Inhibition of NNMT (unknown origin) at 100 uM
T5 sequence (whole entry): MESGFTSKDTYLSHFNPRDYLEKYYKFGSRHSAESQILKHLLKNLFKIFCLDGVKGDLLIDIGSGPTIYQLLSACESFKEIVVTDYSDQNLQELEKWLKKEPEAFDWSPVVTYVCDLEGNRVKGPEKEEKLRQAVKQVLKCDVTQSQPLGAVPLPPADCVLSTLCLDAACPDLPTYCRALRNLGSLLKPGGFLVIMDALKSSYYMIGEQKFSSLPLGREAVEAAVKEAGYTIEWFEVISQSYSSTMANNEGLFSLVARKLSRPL

[17] = target: T1, N-terminal Xaa-Pro-Lys N-methyltransferase 1; assay: Inhibition of NTMT1 (unknown origin) pre-incubated for 10 mins before GPKRIA peptide substrate addition and measured after 20 mins by MALDI-MS methylation assay

SMILES: N=C(N)NCCC[C@H](NC(=O)[C@H](CCCCN)NC(=O)[C@@H]1CCCN1C(=O)CNCCN(CC[C@H](N)C(=O)O)C[C@H]1O[C@@H](n2cnc3c(N)ncnc32)[C@H](O)[C@@H]1O)C(N)=O
pIC50 [1]: 6.49

SMILES: N=C(N)NCCC[C@H](NC(=O)[C@H](CCCCN)NC(=O)[C@@H]1CCCN1C(=O)CNCCCCN(CC[C@H](N)C(=O)O)C[C@H]1O[C@@H](n2cnc3c(N)ncnc32)[C@H](O)[C@@H]1O)C(N)=O
pIC50 [1]: 7.08

SMILES: N=C(N)NCCC[C@H](NC(=O)[C@H](CCCCN)NC(=O)[C@@H]1CCCN1C(=O)CNCCCN(CC[C@H](N)C(=O)O)C[C@H]1O[C@@H](n2cnc3c(N)ncnc32)[C@H](O)[C@@H]1O)C(N)=O
pIC50 [1]: 6.70

Activity [2]: Active
SMILES: CC[C@H](C)[C@H](NC(=O)[C@H](CCCNC(=N)N)NC(=O)[C@H](CCCCN)NC(=O)[C@@H]1CCCN1C(=O)CNCCCSC[C@H]1O[C@@H](n2cnc3c(N)ncnc32)[C@H](O)[C@@H]1O)C(=O)N[C@@H](C)C(N)=O (H-[X1]PKRIA-NH2)

SMILES: CC[C@H](C)[C@H](NC(=O)[C@H](CCCNC(=N)N)NC(=O)[C@H](CCCCN)NC(=O)[C@@H]1CCCN1C(=O)CNCCCCN(CC[C@H](N)C(=O)O)C[C@H]1O[C@@H](n2cnc3c(N)ncnc32)[C@H](O)[C@@H]1O)C(=O)N[C@@H](C)C(N)=O
pKi [3]: 9.31 | pKi [4]: 7.82 | pKi [5]: 9.14 | inhibition [6]: < 50% | pIC50 [1]: 7.09 | inhibition [7]: < 50% | pKi [8]: 9.89 | Kd [9]: Not Active | pKd [10]: 8.61 | pKi [11]: 9.21 | pKd [12]: 6.51 | inhibition [13]: < 50% | inhibition (Trypanosoma brucei): < 50% | inhibition [14]: inactive | inhibition [15]: inactive | inhibition [16]: inactive

SMILES: CC[C@H](C)[C@H](NC(=O)[C@H](CCCNC(=N)N)NC(=O)[C@H](CCCCN)NC(=O)[C@@H]1CCCN1C(=O)CNCCN(CC[C@H](N)C(=O)O)C[C@H]1O[C@@H](n2cnc3c(N)ncnc32)[C@H](O)[C@@H]1O)C(=O)N[C@@H](C)C(N)=O
pKi [3]: 8.17 | pKi [4]: 7.00 | pKi [5]: 8.09 | pIC50 [1]: 6.59 | pKi [8]: 8.27 | Kd [9]: Not Active | pKd [10]: 7.33 | pKi [11]: 8.31 | pKd [12]: 6.01

SMILES: CC[C@H](C)[C@H](NC(=O)[C@H](CCCNC(=N)N)NC(=O)[C@H](CCCCN)NC(=O)[C@@H]1CCCN1C(=O)CNCCCCCN(CC[C@H](N)C(=O)O)C[C@H]1O[C@@H](n2cnc3c(N)ncnc32)[C@H](O)[C@@H]1O)C(=O)N[C@@H](C)C(N)=O
IC50 [1]: Not Active | Kd [9]: Not Active | pKd [10]: 6.32 | pKd [12]: 5.80

pIC50 [1]: < 5.00
SMILES: NCCCCN(CC[C@H](N)C(=O)O)C[C@H]1O[C@@H](n2cnc3c(N)ncnc32)[C@H](O)[C@@H]1O

pIC50 [17]: < 5.00
SMILES: Nc1ncnc2c1ncn2[C@@H]1O[C@H](CNCC[C@H](N)C(=O)O)[C@@H](O)[C@H]1O

Activity [2]: Active
SMILES: CC[C@H](C)[C@H](NC(=O)[C@H](CCCNC(=N)N)NC(=O)[C@H](CCCCN)NC(=O)[C@@H]1CCCN1C(=O)CNCCCCN)C(=O)N[C@@H](C)C(N)=O (H-[Nlys]PKRIA-NH2)

Activity [2]: Active
SMILES: CC[C@H](C)[C@H](NC(=O)[C@H](CCCNC(=N)N)NC(=O)[C@H](CCCCN)NC(=O)[C@@H]1CCCN1C(=O)CNCCCCNCC[C@H](N)C(=O)O)C(=O)N[C@@H](C)C(N)=O

SMILES: CC[C@H](C)[C@H](NC(=O)[C@H](CCCNC(=N)N)NC(=O)[C@H](CCCCN)NC(=O)[C@@H]1CCCN1C(=O)CNCCCN(CC[C@H](N)C(=O)O)C[C@H]1O[C@@H](n2cnc3c(N)ncnc32)[C@H](O)[C@@H]1O)C(=O)N[C@@H](C)C(N)=O
pKi [3]: 8.62 | pKi [4]: 7.39 | pKi [5]: 9.11 | pIC50 [1]: 6.89 | pKi [8]: 8.89 | Kd [9]: Not Active | pKd [10]: 7.39 | pKi [11]: 8.60 | pKd [12]: 5.62
